Screens: PubChem BioAssay, Sanford-Burnham Center for Chemical Genomics
Most compounds without a hit are left out; they make up all but 1.7% or so of the library.
STEP inh = STEP phosphatase inhibitors, primary screen, biochemical, fluorescence intensity, uHTS. Tyrosine-protein phosphatase non-receptor type 5 (Homo sapiens), P54829. recombinant STEP, OMFP fluorogenic substrate. inhibition, % at 20 µM. actives 0.25% (n = 360,000). AID 588621, 2011;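 active = inhibition at 20 µM, scaled per plate between control wells, above about 37%, limit read from the data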
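material = STEP tyrosine phosphatase | reagent = fluorogenic phosphatase substrate OMFP at 25 µM final | doses = single compound dose of 20 µM, 1% DMSO final | schedule = 20 min reaction, room temperature, in the dark | measured by = fluorescence, 480/540 nm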
LMPTP block = LMPTP phosphatase inhibitors, primary screen, biochemical, fluorescence intensity, uHTS; Low molecular weight phosphotyrosine protein phosphatase (Homo sapiens), P24666; recombinant LMPTP-A, OMFP fluorogenic substrate; inhibition, % at 20 µM; actives 0.22% (n = 360,000); AID 651560, 2012;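 active = compounds that cut the enzyme signal by at least half of the control window in the single-dose screen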
Target sequence (P24666 whole entry, looked up): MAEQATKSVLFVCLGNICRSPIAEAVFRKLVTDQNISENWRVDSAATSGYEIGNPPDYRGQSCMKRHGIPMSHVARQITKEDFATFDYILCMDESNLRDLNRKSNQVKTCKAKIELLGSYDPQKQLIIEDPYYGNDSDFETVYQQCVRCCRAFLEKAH
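Test system: LMPTP-A phosphatase enzyme. Amount: LMPTP-A at 0.625 nM final in the reaction. Reagent: OMFP substrate, 400 µM final. Times: 50 min at room temperature. Signal: endpoint fluorescence intensity from OMFP dephosphorylation. Read-out basis: % inhibition. Benchmarks: no-enzyme and uninhibited controls.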
Scp1 inh = Scp-1 phosphatase inhibitors, primary screen, biochemical, colorimetric, uHTS. Carboxy-terminal domain RNA polymerase II polypeptide A small phosphatase 1 (Homo …. Recombinant Scp1, phosphopeptide, malachite green phosphate absorbance. inhibition, % at 20 µM. actives 0.88% (n = 340,000);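 active = inhibition above about 50% at 20 µM, limit read from the data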
Target sequence (Q9GZU7 76-261 limits assumed): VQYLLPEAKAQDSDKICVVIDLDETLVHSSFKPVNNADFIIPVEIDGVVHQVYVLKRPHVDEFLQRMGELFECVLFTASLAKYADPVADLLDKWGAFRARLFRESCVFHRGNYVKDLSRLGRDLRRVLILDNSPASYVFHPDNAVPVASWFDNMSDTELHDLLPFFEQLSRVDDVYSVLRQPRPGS
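Test system: SCP-1 phosphatase catalytic domain, residues 76-261; measured by: colorimetric phosphate reagent with accelerator and stabiliser, absorbance at 630 nm; timing: enzyme reaction 45 min at room temperature, colour 5 min, stabilisation 30 min; also added: Phosphorylated 17-residue peptide substrate; compound dosing: one concentration, 20 µM, with 1.0% DMSO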
SUMO1 PPI mod = modulators of SUMO1 protein-protein interactions, primary screen, biochemical, uHTS | Small ubiquitin-related modifier 1 (Homo sapiens), P63165 | SUMO1 binding to a labelled peptide, TR-FRET, 1 h | inhibition, % at 20 µM | actives 0.33% (n = 360,000) | AID 602429, 2012; in the data active = inhibition above about 37%
Target sequence (P63165 whole entry, looked up): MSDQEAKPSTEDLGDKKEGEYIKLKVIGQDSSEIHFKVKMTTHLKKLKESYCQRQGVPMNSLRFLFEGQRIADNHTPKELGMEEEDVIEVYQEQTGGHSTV
DNMT1 block = human DNMT1 methyltransferase inhibitors, primary screen, biochemical, molecular beacon, fluorescence, HinP1I cleavage, uHTS | DNA (cytosine-5)-methyltransferase 1 (Homo sapiens), P26358 | inhibition (reported as % activation of signal), % at 10 µM | actives 0.83% (n = 360,000) | AID 588458, 2011; in the data active = inhibition above about 50%
Scp-1 conf = Scp-1 phosphatase inhibitors, retest, confirmation, biochemical, colorimetric, single concentration | shares compounds with Scp1 inh | recombinant SCP-1 catalytic domain, phosphate release, malachite green absorbance | inhibition, % at 20 µM | actives 61% (n = 2,500) | AID 540281, 2011
Scp-1 MG ctr = colorimetric readout interference by compounds, confirmation, artefact control for Scp-1 inhibitor project, biochemical, single concentration; shares compounds with Scp1 inh; Colorimetric interference counterscreen, malachite green absorbance 630 nm; apparent inhibition (interference), % at 20 µM; 2,500 tested, under 10 active; AID 540313, 2011;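 also: compounds added after enzyme reaction finished so only phosphate colour detection is probed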
Scp1 DSF = Scp-1 binding by thermal shift, confirmation, orthogonal assay for Scp-1 inhibitor project, biophysical, differential scanning fluorimetry. shares compounds with Scp1 inh. Recombinant SCP1, Sypro Orange thermal shift Tm. thermal shift relative to vanadate control, % at 40 µM. actives 25% (n = 1,500). AID 540329, 2011;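 active = substances whose mean melting-temperature shift, as a percentage of the reference inhibitor's shift, reaches about 5.3%, limit read from the data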
Numbers stand for hits.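 The calls were made as follows, unless noted: active = inhibition of at least 30% at 20 µM; inactive = the rest.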

For CC12CCC(=O)N1C(C(=O)NNC(=O)c1ccc(Br)cc1)CS2 (configuration not stated) the results were STEP inh inactive, LMPTP block inactive, Scp1 inh inactive, SUMO1 PPI mod inactive and DNMT1 block inactive.
For CN(C)c1ccc(CCc2ccc(N)cc2)cc1 the results were STEP inh inactive, LMPTP block inactive, Scp1 inh inactive, SUMO1 PPI mod inactive and DNMT1 block inactive.
`CCCOc1ccc(C(=O)CCC(=O)OCC(=O)Nc2cccc(S(N)(=O)=O)c2)cc1` gave STEP inh inactive, LMPTP block inactive, Scp1 inh inactive, SUMO1 PPI mod inactive and DNMT1 block inactive.
`O=C(/C=C\Nc1ccc2c(c1)OCO2)c1ccc(Cl)s1` gave STEP inh inactive, LMPTP block 63, Scp1 inh 91, SUMO1 PPI mod inactive, DNMT1 block inactive, Scp-1 conf 75, Scp-1 MG ctr inactive and Scp1 DSF inactive.
CC1CCCC(C)N1CCCNC(=O)C(=O)Nc1ccc2nc3n(c(=O)c2c1)CCCCC3 (configuration not stated) was read as STEP inh inactive, LMPTP block inactive, Scp1 inh inactive, SUMO1 PPI mod inactive and DNMT1 block inactive.
Screening Cc1cc2c(cc1C)NC(c1cccnc1)C1=C(CC(C)(C)CC1=O)N2 (configuration not stated) returned STEP inh inactive, LMPTP block inactive, Scp1 inh inactive, SUMO1 PPI mod inactive and DNMT1 block inactive.
`O=[N+]([O-])c1ccccc1CN1CCN(Cc2ccc3ccccc3c2)CC1` gave STEP inh inactive, LMPTP block inactive, Scp1 inh inactive, SUMO1 PPI mod inactive and DNMT1 block inactive.
Screening Cc1ccc(-n2nc3c(c2NC(=O)C(C)(C)C)CSC3)c(C)c1 returned STEP inh inactive, LMPTP block inactive, Scp1 inh inactive, SUMO1 PPI mod inactive and DNMT1 block inactive.
COc1ccc(OC)c(/C=c2\sc3nc(-c4cccs4)nn3c2=O)c1 was read as STEP inh inactive, LMPTP block inactive, Scp1 inh inactive, SUMO1 PPI mod inactive and DNMT1 block inactive.
For CN=c1nc(-c2ccccc2)n(-c2ccccc2)s1 the results were STEP inh inactive, LMPTP block inactive, Scp1 inh 76.5, SUMO1 PPI mod inactive, DNMT1 block inactive, Scp-1 conf inactive and Scp-1 MG ctr inactive.
For COc1ccc(-n2c(Cc3cccn3C)nnc2SCC(=O)NCc2ccco2)cc1 the results were STEP inh inactive, LMPTP block inactive, Scp1 inh inactive, SUMO1 PPI mod inactive and DNMT1 block inactive.
C/C(=N\Nc1ccc(Cl)c(C(=O)O)c1)c1ccc[nH]1 was read as STEP inh inactive, LMPTP block inactive, Scp1 inh 73, SUMO1 PPI mod inactive, DNMT1 block inactive, Scp-1 conf 59, Scp-1 MG ctr inactive and Scp1 DSF 17.
N/C(=N\NC(=O)c1cccc(F)c1)c1cc2ccccc2oc1=O was read as STEP inh inactive, LMPTP block inactive, Scp1 inh 52.7, SUMO1 PPI mod inactive, DNMT1 block inactive, Scp-1 conf 72.4, Scp-1 MG ctr inactive and Scp1 DSF inactive.
For CCOC(=O)[C@@H]1[C@H]2COc3cc(OC)ccc3[C@@H]2N2C(=O)N(c3ccc(Br)cc3)C(=O)[C@]12C the results were STEP inh inactive, LMPTP block inactive, Scp1 inh 52.9, SUMO1 PPI mod inactive, DNMT1 block inactive, Scp-1 conf inactive and Scp-1 MG ctr inactive.
CCc1ccc(/C=C2/SC(=S)N(CCC(=O)Nc3cccnc3)C2=O)cc1 was read as STEP inh inactive, LMPTP block inactive, Scp1 inh inactive, SUMO1 PPI mod inactive and DNMT1 block inactive.
Screening CN(C)S(=O)(=O)c1cc(NC(=O)c2cc(=O)c3ccccc3o2)ccc1Cl returned STEP inh inactive, LMPTP block inactive, Scp1 inh inactive, SUMO1 PPI mod inactive and DNMT1 block inactive.
Cc1csc2ncc(C(=O)N3CCCc4ccccc43)c(=O)n12 was read as STEP inh inactive, LMPTP block inactive, Scp1 inh 87, SUMO1 PPI mod inactive, DNMT1 block inactive, Scp-1 conf inactive and Scp-1 MG ctr inactive.
Cc1ccc(S(=O)(=O)N2CCN(C(=O)c3cccc(-n4cccc4)c3)CC2)cc1 was read as STEP inh inactive, LMPTP block inactive, Scp1 inh 86, SUMO1 PPI mod inactive, DNMT1 block inactive, Scp-1 conf 43, Scp-1 MG ctr inactive and Scp1 DSF inactive.
Cc1cc(Br)ccc1OCC(=O)NNC(=O)c1ccc(NC(=O)C2CC2)cc1 was read as STEP inh inactive, LMPTP block inactive, Scp1 inh 61.4, SUMO1 PPI mod inactive, DNMT1 block inactive, Scp-1 conf inactive and Scp-1 MG ctr inactive.
`O=C(NCc1ccccn1)C1CCN(S(=O)(=O)c2cnc[nH]2)CC1` gave STEP inh inactive, LMPTP block inactive, Scp1 inh 60, SUMO1 PPI mod inactive, DNMT1 block inactive, Scp-1 conf 33, Scp-1 MG ctr inactive and Scp1 DSF inactive.
Screening O=c1c2cc(-c3ccccc3)sc2nc2n1N=C(c1ccccc1)CS2 returned STEP inh inactive, LMPTP block inactive, Scp1 inh 107.5, SUMO1 PPI mod inactive, DNMT1 block inactive, Scp-1 conf 58.5, Scp-1 MG ctr inactive and Scp1 DSF inactive.
Screening COc1ccc(NC(=O)NCCCN2CCCC2=O)cc1 returned STEP inh inactive, LMPTP block inactive, Scp1 inh inactive, SUMO1 PPI mod inactive and DNMT1 block inactive.
Screening O=C(CSc1ncnc2sc3c(c12)CCC3)N1CCOCC1 returned STEP inh inactive, LMPTP block inactive, Scp1 inh 54, SUMO1 PPI mod inactive, DNMT1 block inactive, Scp-1 conf 56, Scp-1 MG ctr inactive and Scp1 DSF inactive.
COc1cc(N)c(Cl)cc1C(=O)OCC(=O)Nc1ccc(N2CCOCC2)cc1 was read as STEP inh inactive, LMPTP block inactive, Scp1 inh inactive, SUMO1 PPI mod inactive and DNMT1 block inactive.
